Test results as given in ChEMBL document CHEMBL4699628, “Bivalent HIV-1 fusion inhibitors based on peptidomimetics” (Bioorg Med Chem, 2020).

How the values were obtained:
Type in all cases: cell-based
[1] = Cytotoxicity against human TZM-bl cells assessed as reduction in cell viability incubated for 48 hrs by CellTiter 96 aqueous nonradioactive cell proliferation assay
Summary of the method: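 TZM-bl cells with serially diluted compounds, no virus, otherwise as in infection assay (48 h culture); viability read by CellTiter 96 non-radioactive cell proliferation assay.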

[2] = Binding affinity to two PBDs of N36 trimer of gp41 in HIV1 NL4-3 infected in human TZM-bl cells assessed as inhibition of viral fusion incubated for 48 hrs by Steady-Glo luciferase assay; conditions: Human immunodeficiency virus 1, NL4-3, TZM-bl
TZM-bl = assay: Binding affinity to two PBDs of N36 trimer of gp41 in HIV1 NL4-3 infected in human TZM-bl cells assessed as inhibition of viral fusion at 50 uM incubated for 48 hrs by Steady-Glo luciferase assay; conditions: Human immunodeficiency virus 1

SMILES | IC50 [2] [µM] | CC50 at 48 h [1] [µM] | inhibition (TZM-bl) [%]
CC(C)C[C@H](NC(=O)c1ccc(NC(=O)[C@H](Cc2c[nH]c3ccccc23)NC(=O)CCC(=O)NCCOCCOCCOCCOCCOCCOCCOCCOCCOCCNC(=O)CCC(=O)O)c(OCCc2c[nH]c3ccccc23)c1)C(=O)O |  | > 50 | 7
CC(C)C[C@H](NC(=O)c1ccc(NC(=O)[C@@H](N)Cc2c[nH]c3ccccc23)c(OCCc2c[nH]c3ccccc23)c1)C(=O)O |  | > 50 | 1
O=C(O)C[C@H](NC(=O)CCC(=O)NCCOCCOCCOCCOCCOCCOCCOCCOCCOCCNC(=O)CCC(=O)N[C@@H](CC(=O)O)C(=O)Nc1ccc(C(=O)N[C@@H](Cc2c[nH]c3ccccc23)C(=O)O)cc1OCCc1c[nH]c2ccccc12)C(=O)Nc1ccc(C(=O)N[C@@H](Cc2c[nH]c3ccccc23)C(=O)O)cc1OCCc1c[nH]c2ccccc12 | 36.3 | > 50 | 
CC(C)C[C@H](NC(=O)c1ccc(NC(=O)[C@H](Cc2c[nH]c3ccccc23)NC(=O)CCC(=O)NCCOCCNC(=O)CCC(=O)N[C@@H](Cc2c[nH]c3ccccc23)C(=O)Nc2ccc(C(=O)N[C@@H](CC(C)C)C(=O)O)cc2OCCc2c[nH]c3ccccc23)c(OCCc2c[nH]c3ccccc23)c1)C(=O)O | 23.8 | > 50 | 
COc1ccc(C[C@H](N)C(=O)Nc2ccc(C(=O)N[C@@H](Cc3c[nH]c4ccccc34)C(=O)O)cc2OCCc2c[nH]c3ccccc23)cc1 |  | > 50 | 0
CC(C)C[C@H](NC(=O)c1ccc(NC(=O)[C@H](Cc2c[nH]c3ccccc23)NC(=O)CCC(=O)NCCOCCOCCOCCNC(=O)CCC(=O)N[C@@H](Cc2c[nH]c3ccccc23)C(=O)Nc2ccc(C(=O)N[C@@H](CC(C)C)C(=O)O)cc2OCCc2c[nH]c3ccccc23)c(OCCc2c[nH]c3ccccc23)c1)C(=O)O | 22.8 | > 50 | 

Second part, led by results:

IC50 [2] [µM] | SMILES | CC50 at 48 h [1] [µM] | inhibition (TZM-bl) [%]
1.7 | CC(C)C[C@H](NC(=O)c1ccc(NC(=O)[C@H](Cc2c[nH]c3ccccc23)NC(=O)CCC(=O)NCCOCCOCCOCCOCCOCCOCCOCCOCCOCCNC(=O)CCC(=O)N[C@@H](Cc2c[nH]c3ccccc23)C(=O)Nc2ccc(C(=O)N[C@@H](CC(C)C)C(=O)O)cc2OCCc2c[nH]c3ccccc23)c(OCCc2c[nH]c3ccccc23)c1)C(=O)O | > 50 | 
10.2 | COc1ccc(C[C@H](NC(=O)CCC(=O)NCCOCCOCCOCCOCCOCCOCCOCCOCCOCCNC(=O)CCC(=O)N[C@@H](Cc2ccc(OC)cc2)C(=O)Nc2ccc(C(=O)N[C@@H](Cc3c[nH]c4ccccc34)C(=O)O)cc2OCCc2c[nH]c3ccccc23)C(=O)Nc2ccc(C(=O)N[C@@H](Cc3c[nH]c4ccccc34)C(=O)O)cc2OCCc2c[nH]c3ccccc23)cc1 | > 50 | 
1.6 | N[C@@H](CC(=O)O)C(=O)Nc1ccc(C(=O)N[C@@H](Cc2c[nH]c3ccccc23)C(=O)O)cc1OCCc1c[nH]c2ccccc12 | > 50 | 
17 | CC(C)C[C@H](NC(=O)c1ccc(NC(=O)[C@H](Cc2c[nH]c3ccccc23)NC(=O)CCC(=O)NCCOCCOCCOCCOCCOCCOCCOCCNC(=O)CCC(=O)N[C@@H](Cc2c[nH]c3ccccc23)C(=O)Nc2ccc(C(=O)N[C@@H](CC(C)C)C(=O)O)cc2OCCc2c[nH]c3ccccc23)c(OCCc2c[nH]c3ccccc23)c1)C(=O)O | > 50 | 
15 | CC(C)C[C@H](NC(=O)c1ccc(NC(=O)[C@H](Cc2c[nH]c3ccccc23)NC(=O)CCC(=O)NCCOCCOCCOCCOCCOCCOCCOCCOCCOCCOCCOCCNC(=O)CCC(=O)N[C@@H](Cc2c[nH]c3ccccc23)C(=O)Nc2ccc(C(=O)N[C@@H](CC(C)C)C(=O)O)cc2OCCc2c[nH]c3ccccc23)c(OCCc2c[nH]c3ccccc23)c1)C(=O)O | > 50 | 
0.118 | Cc1cn([C@H]2C[C@H](N=[N+]=[N-])[C@@H](CO)O2)c(=O)[nH]c1=O [ZIDOVUDINE] | > 100 | 
17.3 | CC(C)C[C@H](NC(=O)c1ccc(NC(=O)[C@H](Cc2c[nH]c3ccccc23)NC(=O)CCC(=O)NCCOCCOCCOCCOCCOCCNC(=O)CCC(=O)N[C@@H](Cc2c[nH]c3ccccc23)C(=O)Nc2ccc(C(=O)N[C@@H](CC(C)C)C(=O)O)cc2OCCc2c[nH]c3ccccc23)c(OCCc2c[nH]c3ccccc23)c1)C(=O)O | > 50 | 
